From PubChem
A1 apoptosis 2 = compounds inhibiting A1, read as caspase activation; MEF A1-2A-BIM cells, caspase-Glo luminescence, 3 h; percent of clofoctol response, DMSO zero; caspase activation, % (test concentration not listed); 24,000 tested, under 10 active; AID 2465; in the data active means caspase activation above about 5.9%; inconclusive means no clear call, values can overlap the other calls; inactive means below about 2.2%
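Material: A1-2A-BIM-expressing MEF cells. Buffer or medium: RPMI-1640 plus 10% FBS. Incubation: cells settled overnight, compound exposure 3 h at 37 °C, 5% CO2. Signal: Caspase-Glo 3/7 luminescence, 1 h at room temperature.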
T cruzi intra = blocks T. cruzi growth inside host cells. activity score (inhibition), % at 5.01 µM. intracellular Trypanosoma cruzi in host cells, plate reader. hit rate 4.9% among 22,000. AID 651903; in the data active means activity score above about 55%; inconclusive means no clear call, values can overlap the other calls;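 further: parasites and compound incubated about four days before reading; 0% = median of neutral control wells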
INS-1E rescue = rescue of cytokine-induced death in INS-1E beta cells; INS-1E cytokine-induced death, ATP luminescence, 48 h; normalised: neutral wells 0, positive control 100; protection from cytokine-induced ATP loss, % at 10 µM; hit rate 0.1% among 20,000;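 active means mean replicate protection from cytokine-induced ATP loss at least 50% and at least 75% of replicates each reaching 50%; inconclusive means meets only one of the two criteria, mean or replicate share; inactive means fails both the mean and replicate share criteria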
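assay system = INS-1E rat insulinoma cells | amount = 8000 cells per well | medium = phenol-red-free RPMI with 5% fetal bovine serum | doses = one compound concentration, pin transfer | timing = 48 h cytokine plus compound treatment, 10 min reagent incubation | also added = IL-1β, TNF-α and IFN-γ cytokine mix | signal = CellTiter-Glo luminescence measuring cellular ATP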
* hit, by the source's call. The sample as a whole holds a higher share of hits than the screen did.

Screening Cc1ccc(S(=O)(=O)Nc2ccc3c(c2)CC(=O)N([C@H](C)CO)C[C@@H](C)[C@H](CN(C)Cc2ccc(-c4ccccc4)cc2)O3)cc1 returned A1 apoptosis 2 0.5, T cruzi intra 54.3 and INS-1E rescue -15.7.
For Cc1noc(C)c1S(=O)(=O)Nc1ccc2c(c1)C(=O)N([C@H](C)CO)C[C@H](C)[C@H](CN(C)Cc1ccc(-c3ccccc3)cc1)O2 the results were A1 apoptosis 2 -0.2, T cruzi intra 65.3* and INS-1E rescue -16.8.
Screening C[C@@H]1CN([C@H](C)CO)C(=O)c2cccc(NC(=O)c3ccncc3)c2O[C@@H]1CN(C)S(=O)(=O)c1ccc(Cl)cc1 returned A1 apoptosis 2 -0.2, T cruzi intra -6.7 and INS-1E rescue 11.4.
C[C@H](CO)N1C[C@H](C)[C@H](CN(C)S(=O)(=O)c2cccs2)Oc2ccc(NC(=O)Nc3ccc(C(F)(F)F)cc3)cc2CC1=O was read as A1 apoptosis 2 -0.7, T cruzi intra 40.9 and INS-1E rescue -21.5.
For C[C@@H]1CN([C@@H](C)CO)C(=O)Cc2cc(NC(=O)CCC(F)(F)F)ccc2O[C@@H]1CN(C)Cc1ccncc1 the results were T cruzi intra 6.9 and INS-1E rescue -4.0.
Screening C[C@@H]1CN([C@H](C)CO)C(=O)Cc2cc(NC(=O)Nc3ccc(C(F)(F)F)cc3)ccc2O[C@@H]1CN(C)S(=O)(=O)c1cccs1 returned T cruzi intra 65.7* and INS-1E rescue 1.4.
For C[C@H]1CN([C@@H](C)CO)C(=O)Cc2cc(NS(=O)(=O)c3ccc(F)cc3)ccc2O[C@H]1CN(C)C(=O)Nc1ccc2c(c1)OCO2 the results were T cruzi intra -2.9 and INS-1E rescue -7.5.
For C[C@@H]1CN([C@H](C)CO)C(=O)c2cc(NC(=O)Cc3cn(C)c4ccccc34)ccc2O[C@H]1CN(C)CC1CCCCC1 the results were A1 apoptosis 2 0.6, T cruzi intra 20.2 and INS-1E rescue -16.7.
COc1ccc(S(=O)(=O)Nc2ccc3c(c2)CC(=O)N([C@@H](C)CO)C[C@@H](C)[C@@H](CN(C)Cc2ccc(C(F)(F)F)cc2)O3)cc1 was read as A1 apoptosis 2 -1.1, T cruzi intra 80.0* and INS-1E rescue -25.7.
Screening C[C@@H]1CCCCO[C@H](CN(C)Cc2ccc(C(F)(F)F)cc2)[C@H](C)CN([C@@H](C)CO)C(=O)c2cc(NS(=O)(=O)c3ccc(Cl)cc3)ccc2O1 returned A1 apoptosis 2 0.2.
`C[C@H]1CN([C@@H](C)CO)C(=O)c2cccc(NS(=O)(=O)c3cn(C)cn3)c2O[C@@H]1CN(C)Cc1ccc(-c2ccccc2)cc1` gave A1 apoptosis 2 -1.2, T cruzi intra 26.8 and INS-1E rescue 0.6.
For C[C@H]1CN([C@@H](C)CO)C(=O)Cc2cc(NS(=O)(=O)c3ccccc3)ccc2O[C@H]1CN(C)Cc1ccc(-c2ccccc2)cc1 the results were T cruzi intra 3.3 and INS-1E rescue 1.6.
C[C@@H]1CN([C@@H](C)CO)C(=O)c2cc(NC(=O)Nc3ccc(C(F)(F)F)cc3)ccc2O[C@H]1CN(C)S(=O)(=O)c1cccs1 was read as A1 apoptosis 2 -0.1, T cruzi intra 70.6* and INS-1E rescue -13.9.
COc1ccc(NC(=O)Nc2ccc3c(c2)C(=O)N([C@H](C)CO)C[C@H](C)[C@@H](CN(C)Cc2ccc(Cl)c(Cl)c2)OCCCC[C@@H](C)O3)cc1 was read as A1 apoptosis 2 1.5, T cruzi intra 59.4* and INS-1E rescue -45.5.
`C[C@@H]1CN([C@H](C)CO)C(=O)Cc2cc(N(C)C)ccc2O[C@H]1CN(C)S(=O)(=O)c1cn(C)cn1` gave A1 apoptosis 2 -1.0, T cruzi intra -12.8 and INS-1E rescue 4.3.
C[C@@H]1CN([C@H](C)CO)C(=O)Cc2cc(NC(=O)Nc3ccc4c(c3)OCO4)ccc2O[C@H]1CN(C)Cc1ccc(Oc2ccccc2)cc1 was read as A1 apoptosis 2 -0.7, T cruzi intra 78.4* and INS-1E rescue -47.2.
`COc1ccccc1CN(C)C[C@H]1OCc2cn(nn2)CCCC(=O)N([C@@H](C)CO)C[C@@H]1C` gave A1 apoptosis 2 -0.2 and T cruzi intra -32.0.
For C[C@@H]1CN([C@H](C)CO)C(=O)c2cc(NS(=O)(=O)c3cn(C)cn3)ccc2O[C@@H]1CN(C)C(=O)Nc1ccc(C(F)(F)F)cc1 the results were A1 apoptosis 2 -0.1, T cruzi intra -0.3 and INS-1E rescue -5.8.
For C[C@@H]1CN([C@H](C)CO)C(=O)c2cccc(NC(=O)c3cnccn3)c2O[C@@H]1CN(C)Cc1ccc(-c2ccccc2)cc1 the results were T cruzi intra -27.7 and INS-1E rescue -13.5.
`C[C@@H]1CN([C@H](C)CO)C(=O)CCCn2nncc2CO[C@@H]1CN(C)C(=O)Nc1cccc(F)c1` gave A1 apoptosis 2 -0.2 and T cruzi intra 0.2.
Screening C[C@H](CO)N1C[C@H](C)[C@H](CN(C)Cc2ccc(C(=O)Nc3ccccc3N)cc2)Oc2ccc(NS(=O)(=O)c3ccc(F)cc3)cc2CC1=O returned T cruzi intra 64.4* and INS-1E rescue inconclusive.
CNC[C@H]1Oc2ccc(NC(=O)Nc3c(C)noc3C)cc2CC(=O)N([C@@H](C)CO)C[C@H]1C was read as A1 apoptosis 2 -0.1, T cruzi intra -10.4 and INS-1E rescue -0.8.
For C[C@@H]1CN([C@@H](C)CO)C(=O)c2cccc(NC(=O)c3ccncc3)c2O[C@@H]1CN(C)Cc1ccc(Oc2ccccc2)cc1 the results were A1 apoptosis 2 1.6, T cruzi intra 77.9* and INS-1E rescue -19.7.
`Cc1noc(C)c1S(=O)(=O)Nc1ccc2c(c1)CC(=O)N([C@H](C)CO)C[C@H](C)[C@H](CN(C)C(=O)Nc1cccc3ccccc13)O2` gave A1 apoptosis 2 0.8, T cruzi intra 10.4 and INS-1E rescue 2.9.
Screening C[C@@H]1CN([C@@H](C)CO)C(=O)c2cccc(NS(=O)(=O)c3ccc(F)cc3)c2O[C@H]1CN(C)Cc1ccc(C(=O)O)cc1 returned A1 apoptosis 2 -0.1.
`C[C@@H]1CN([C@@H](C)CO)C(=O)Cc2cc(NS(=O)(=O)c3ccc(F)cc3)ccc2O[C@H]1CN(C)Cc1ccc(C(=O)Nc2ccccc2N)cc1` gave A1 apoptosis 2 0.5.
Screening C[C@@H]1CN([C@H](C)CO)C(=O)Cc2cc(NC(=O)Nc3ccc(F)cc3)ccc2O[C@@H]1CN(C)Cc1ccc(Oc2ccccc2)cc1 returned A1 apoptosis 2 -0.1, T cruzi intra 71.3* and INS-1E rescue -53.2.
Screening COc1ccc(NC(=O)Nc2ccc3c(c2)C(=O)N([C@@H](C)CO)C[C@@H](C)[C@@H](CN(C)CC2CCCCC2)OCCCC[C@H](C)O3)cc1 returned A1 apoptosis 2 1.2.
Screening COc1ccc(S(=O)(=O)Nc2ccc3c(c2)C(=O)N([C@H](C)CO)C[C@H](C)[C@@H](CN(C)Cc2ccc(C(F)(F)F)cc2)O3)cc1 returned A1 apoptosis 2 -0.6, T cruzi intra 64.1* and INS-1E rescue -11.6.
For C[C@@H]1CN([C@H](C)CO)C(=O)Cc2cc(NC(=O)Nc3ccc(F)cc3)ccc2O[C@@H]1CN(C)Cc1ccc(C(=O)Nc2ccccc2N)cc1 the results were A1 apoptosis 2 0.1, T cruzi intra 59.5* and INS-1E rescue -15.4.
Screening O=C(N/N=C/c1cccc(O)c1O)c1ccccn1 returned T cruzi intra 29.3 and INS-1E rescue -54.5.
